Data as given in ChEMBL document CHEMBL4665913, “Discovery of CA-4948, an Orally Bioavailable IRAK4 Inhibitor for Treatment of Hematologic Malignancies” (ACS Med Chem Lett, 2020).
Values belong to the compound of their own block, whether it stands above or below them.

What was measured:
[1] = Metabolic stability in rat liver microsomes assessed as parent compound remaining at 1 uM measured upto 60 mins in presence of NADPH by LC-MS/MS analysis; assay type: ADME, Microsome; conditions: read-out: Stabilty
[2] = Metabolic stability in human liver microsomes assessed as parent compound remaining at 1 uM measured upto 60 mins in presence of NADPH by LC-MS/MS analysis; assay type: ADME, Microsome; conditions: read-out: Stabilty
[3] = Metabolic stability in mouse liver microsomes assessed as parent compound remaining at 1 uM measured upto 60 mins in presence of NADPH by LC-MS/MS analysis; assay type: ADME, Microsome; conditions: read-out: Stabilty
in vitro = conditions: human, Caco-2
[4] = Tmax in dog at 10 mg/kg, po measured up to 24 hrs by LC-MS/MS analysis; assay type: ADME, organism-based, Canis lupus familiaris; conditions: in vivo
[5] = Half life in CD1 mouse at 3 mg/kg, iv measured up to 24 hrs by LC-MS/MS analysis; assay type: ADME, organism-based; conditions: in vivo
[6] = Oral bioavailability in Wistar rat at 10 mg/kg measured up to 24 hrs by LC-MS/MS analysis; assay type: ADME, organism-based; conditions: in vivo
[7] = AUC (0 to t) in dog at 10 mg/kg, po measured up to 24 hrs by LC-MS/MS analysis; assay type: ADME, organism-based, Canis lupus familiaris; parameters: route oral, dose 10 mg/kg, time <=24; conditions: in vivo
[8] = Drug concentration in human OCI-LY3 cells xenografted SCID Beige mouse plasma at 25 mg/kg, po administered via gavage for 14 days and measured at 2 hrs post last dose by LC-MS/MS analysis; assay type: ADME, organism-based; conditions: time 14 day
Summary of the method: (§1)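 Xenograft-bearing mice (OCI-Ly3) were given oral doses of 25, 50, 100 or 200 mg/kg once daily. Plasma and tumor were collected 2 h after the final dose on day 15. Results are reported as mean plasma concentration (ng/mL) and mean tumor concentration (ng/g) for each dose group.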

[9] = Cmax in Wistar rat at 10 mg/kg, po measured up to 24 hrs by LC-MS/MS analysis; assay type: ADME, organism-based; parameters: route oral, dose 10 mg/kg, time <=24; conditions: in vivo
[10] = Clearance in Wistar rat at 3 mg/kg, iv measured up to 24 hrs by LC-MS/MS analysis; assay type: ADME, organism-based; conditions: in vivo
[11] = Initial plasma concentration in Wistar rat at 3 mg/kg, iv by LC-MS/MS analysis; assay type: ADME, organism-based
[12] = Clearance in CD1 mouse at 3 mg/kg, iv measured up to 24 hrs by LC-MS/MS analysis; assay type: ADME, organism-based; conditions: in vivo
[13] = Volume of distribution in CD1 mouse at 3 mg/kg, iv measured up to 24 hrs by LC-MS/MS analysis; assay type: ADME, organism-based; conditions: in vivo
[14] = AUC (0 to t) in CD-1 mouse at 3 mg/kg, iv measured up to 24 hrs by LC-MS/MS analysis; assay type: ADME, organism-based; parameters: route intravenous, dose 3 mg/kg, time <=24; conditions: in vivo
[15] = Initial plasma concentration in CD1 mouse at 3 mg/kg, iv by LC-MS/MS analysis; assay type: ADME, organism-based
[16] = Initial plasma concentration in dog at 1 mg/kg, iv by LC-MS/MS analysis; assay type: ADME, organism-based, Canis lupus familiaris
[17] = AUC (0 to t) in Wistar rat at 10 mg/kg, po measured up to 24 hrs by LC-MS/MS analysis; assay type: ADME, organism-based; parameters: route oral, dose 10 mg/kg, time <=24; conditions: in vivo
[18] = Clearance in dog at 1 mg/kg, iv measured up to 24 hrs by LC-MS/MS analysis; assay type: ADME, organism-based, Canis lupus familiaris; conditions: in vivo
[19] = Half life in dog at 1 mg/kg, iv measured up to 24 hrs by LC-MS/MS analysis; assay type: ADME, organism-based, Canis lupus familiaris; conditions: in vivo
[20] = Tmax in CD1 mouse at 10 mg/kg, po measured up to 24 hrs by LC-MS/MS analysis; assay type: ADME, organism-based; conditions: in vivo
[21] = AUC (0 to t) in dog at 1 mg/kg, iv measured up to 24 hrs by LC-MS/MS analysis; assay type: ADME, organism-based, Canis lupus familiaris; parameters: route intravenous, dose 1 mg/kg, time <=24; conditions: in vivo
[22] = Half life in Wistar rat at 3 mg/kg, iv measured up to 24 hrs by LC-MS/MS analysis; assay type: ADME, organism-based; conditions: in vivo
[23] = Drug concentration in human OCI-LY3 cells xenografted SCID Beige mouse tumor at 50 mg/kg, po administered via gavage for 14 days and measured at 2 hrs post last dose by LC-MS/MS analysis; assay type: ADME, organism-based, Neoplasm; conditions: time 14 day, read-out: Ct; summary of the method: as §1
[24] = Cmax in CD1 mouse at 10 mg/kg, po measured up to 24 hrs by LC-MS/MS analysis; assay type: ADME, organism-based; parameters: route oral, dose 10 mg/kg, time <=24; conditions: in vivo
[25] = Oral bioavailability in dog at 10 mg/kg measured up to 24 hrs by LC-MS/MS analysis; assay type: ADME, organism-based, Canis lupus familiaris; conditions: in vivo
[26] = Drug concentration in human OCI-LY3 cells xenografted SCID Beige mouse plasma at 100 mg/kg, po administered via gavage for 14 days and measured at 2 hrs post last dose by LC-MS/MS analysis; assay type: ADME, organism-based; conditions: time 14 day; summary of the method: as §1
[27] = Volume of distribution in Wistar rat at 3 mg/kg, iv measured up to 24 hrs by LC-MS/MS analysis; assay type: ADME, organism-based; conditions: in vivo
[28] = Tmax in Wistar rat at 10 mg/kg, po measured up to 24 hrs by LC-MS/MS analysis; assay type: ADME, organism-based; conditions: in vivo
[29] = Drug concentration in human OCI-LY3 cells xenografted SCID Beige mouse plasma at 50 mg/kg, po administered via gavage for 14 days and measured at 2 hrs post last dose by LC-MS/MS analysis; assay type: ADME, organism-based; conditions: time 14 day; summary of the method: as §1
[30] = Drug concentration in human OCI-LY3 cells xenografted SCID Beige mouse tumor at 25 mg/kg, po administered via gavage for 14 days and measured at 2 hrs post last dose by LC-MS/MS analysis; assay type: ADME, organism-based, Neoplasm; conditions: time 14 day, read-out: Ct; summary of the method: as §1
[31] = Drug concentration in human OCI-LY3 cells xenografted SCID Beige mouse plasma at 200 mg/kg, po administered via gavage for 14 days and measured at 2 hrs post last dose by LC-MS/MS analysis; assay type: ADME, organism-based; conditions: time 14 day; summary of the method: as §1
[32] = Drug concentration in human OCI-LY3 cells xenografted SCID Beige mouse tumor at 200 mg/kg, po administered via gavage for 14 days and measured at 2 hrs post last dose by LC-MS/MS analysis; assay type: ADME, organism-based, Neoplasm; conditions: time 14 day, read-out: Ct; summary of the method: as §1
[33] = Cmax in dog at 10 mg/kg, po measured up to 24 hrs by LC-MS/MS analysis; assay type: ADME, organism-based, Canis lupus familiaris; parameters: route oral, dose 10 mg/kg, time <=24; conditions: in vivo
[34] = AUC (0 to t) in CD-1 mouse at 10 mg/kg, po measured up to 24 hrs by LC-MS/MS analysis; assay type: ADME, organism-based; parameters: route oral, dose 10 mg/kg, time <=24; conditions: in vivo
[35] = Oral bioavailability in CD1 mouse at 10 mg/kg measured up to 24 hrs by LC-MS/MS analysis; assay type: ADME, organism-based; conditions: in vivo
[36] = Drug concentration in human OCI-LY3 cells xenografted SCID Beige mouse tumor at 100 mg/kg, po administered via gavage for 14 days and measured at 2 hrs post last dose by LC-MS/MS analysis; assay type: ADME, organism-based, Neoplasm; conditions: time 14 day, read-out: Ct; summary of the method: as §1
[37] = Volume of distribution in dog at 1 mg/kg, iv measured up to 24 hrs by LC-MS/MS analysis; assay type: ADME, organism-based, Canis lupus familiaris; conditions: in vivo
[38] = Fraction unbound in human OCI-LY3 cells xenografted SCID Beige mouse plasma at 200 mg/kg, po after 24 hrs by equilibrium dialysis method; assay type: ADME, organism-based; conditions: in vivo
Summary of the method: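 Mouse plasma protein binding is the mean of 2 determinations. It was applied to the plasma exposures at 12 and 24 h in the OCI-Ly3 PK/PD study to estimate unbound plasma levels.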

[39] = AUC (0 to t) in Wistar rat at 3 mg/kg, iv measured up to 24 hrs by LC-MS/MS analysis; assay type: ADME, organism-based; parameters: route intravenous, dose 3 mg/kg, time <=24; conditions: in vivo

Compound: CCC1(O)CCCN(c2nc3nc(N4CCOCC4)oc3cc2NC(=O)c2coc(-c3ccnc(C)c3)n2)C1 (configuration not stated)
remaining at 1 h, 1 µM [1]: > 95% | remaining at 1 h, 1 µM [2]: > 95% | remaining at 1 h, 1 µM [3]: 91% | Papp A→B at 2 h, 10 µM (in vitro): 8.5 ×10⁻⁶ cm/s

Compound: Nc1ccc(-c2cccc(C(=O)Nc3ccc4nc(N5CCOCC5)oc4c3)n2)cn1
Papp A→B at 2 h, 10 µM (in vitro): 21.4 ×10⁻⁶ cm/s

Continued, values first:

remaining at 1 h, 1 µM [1]: > 95% | remaining at 1 h, 1 µM [2]: > 95% | remaining at 1 h, 1 µM [3]: 82% | Papp A→B at 2 h, 10 µM (in vitro): 1 ×10⁻⁶ cm/s
Compound: Cc1cc(-c2nc(C(=O)Nc3cc4oc(N5CCOCC5)nc4nc3N3CC[C@@H](N)C3)co2)ccn1

Tmax [4]: 1.17 h | half-life [5]: 2.6 h | bioavailability [6]: 46% | AUC(0-t) at 24 h [7]: 86500 ng·h/mL | concentration at 336 h [8]: 5080 ng/mL | remaining at 1 h, 1 µM [1]: > 95% | Cmax [9]: 22100 ng/mL | CL [10]: 0.4 mL/min/kg | C0 [11]: 27700 ng/mL | clearance [12]: 9.27 mL/min/kg | Vd [13]: 0.661 L/kg | remaining at 1 h, 1 µM [2]: > 95% | AUC(0-t) at 24 h [14]: 5270 ng·h/mL | C0 [15]: 7480 ng/mL | C0 [16]: 1960 ng/mL | AUC(0-t) at 24 h [17]: 171000 ng·h/mL | clearance [18]: 3.1 mL/min/kg | half-life [19]: 2.6 h | Tmax [20]: 0.5 h | AUC(0-t) at 24 h [21]: 6060 ng·h/mL | t1/2 [22]: 5.3 h | remaining at 1 h, 1 µM [3]: > 95% | concentration at 336 h [23]: 8290 ng/g | Cmax [24]: 6620 ng/mL | bioavailability [25]: 100% | concentration at 336 h [26]: 23300 ng/mL | Vd [27]: 2 L/kg | Tmax [28]: 1.2 h | concentration at 336 h [29]: 11600 ng/mL | Papp A→B at 2 h, 10 µM (in vitro): 8.9 ×10⁻⁶ cm/s | concentration at 336 h [30]: 2670 ng/g | concentration at 336 h [31]: 39100 ng/mL | concentration at 336 h [32]: 37000 ng/g | Cmax [33]: 12800 ng/mL | AUC(0-t) at 24 h [34]: 12500 ng·h/mL | bioavailability [35]: 71% | concentration at 336 h [36]: 17900 ng/g | Vd [37]: 0.5 L/kg | Cp(f) [38]: 49.3 ng/mL | AUC(0-t) at 24 h [39]: 112000 ng·h/mL
Compound: Cc1cc(-c2nc(C(=O)Nc3cc4oc(N5CCOCC5)nc4nc3N3CC[C@@H](O)C3)co2)ccn1 [EMAVUSERTIB]

half-life [5]: 0.8 h | remaining at 1 h, 1 µM [1]: > 95% | clearance [12]: 52.2 mL/min/kg | Vd [13]: 5.57 L/kg | remaining at 1 h, 1 µM [2]: > 95% | AUC(0-t) at 24 h [14]: 928 ng·h/mL | C0 [15]: 788 ng/mL | Tmax [20]: 0.3 h | remaining at 1 h, 1 µM [3]: > 95% | Cmax [24]: 2530 ng/mL | Papp A→B at 2 h, 10 µM (in vitro): 21.9 ×10⁻⁶ cm/s | AUC(0-t) at 24 h [34]: 4490 ng·h/mL | bioavailability [35]: 100%
Compound: Cc1cc(-c2nc(C(=O)Nc3cc4oc(N5CCOCC5)nc4nc3N3CC[C@H](O)C3)co2)ccn1
